Assay outcomes: PubChem BioAssay, several laboratories
An excerpt weighted towards active compounds, which were near 2.1% of everything screened.
p97 ATPase inh – inhibitors of human p97 ATPase, primary screen, biochemical; recombinant p97 ATPase, Kinase-Glo ATP luminescence, 3 h; inhibition, % at 8 µM; hit rate 0.42% among 220,000; AID 1481, 2009; in the data active = inhibition above about 15%;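 also: 0% = DMSO vehicle and 100% = wells lacking enzyme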
RanGTP-Imp inh – inhibitors of RanGTP-importin-beta interaction, primary screen, biochemical, FRET, CFP-Ran, YFP-importin-beta, homogeneous. Ran GTPase (GTP-bound) - importin-beta complex. cell-free CFP-Ran/YFP-importin-beta FRET ratio. inhibition, % (no concentration beside the values). hit rate 1.1% among 300,000;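 active = more than half of the replicate wells show a fall in the fluorescence ratio signal beyond about 16%, limit read from the data, passing the limit was not always enough; inconclusive = exactly half of the replicate wells pass the set limit; inactive = fewer than half of replicates pass the limit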;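 also: 0% = DMSO wells and 100% = Ran loaded with GDP instead of GTP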
Hck-Nef inh – inhibitors of Nef-activated human Hck kinase, primary screen, biochemical, Z-Lyte FRET, 384-well, Hck-YEEI. Recombinant Hck-YEEI plus Nef, Z-Lyte FRET kinase assay. inhibition, % at 20 µM. hit rate 0.68% among 220,000. AID 463187, 2010;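 active = Hck-Nef kinase inhibition above about 50%, limit read from the data; inactive = inhibition below that limit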;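 also: 0% = DMSO with Hck plus Nef and 100% = Hck alone without Nef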
Runt-SMMHC FRET – inhibitors of RUNX1 Runt–CBFb-SMMHC binding, primary screen, biochemical, FRET, Cerulean-Runt, Venus-CBFb-SMMHC, uHTS; Runt-related transcription factor 1 (Homo sapiens) + Core-binding factor subunit beta …; hit rate 0.74% among 220,000; Cerulean-Runt/Venus-CBFb-SMMHC FRET ratio 530/480, 1 h; AID 1434, 2008; inhibition, % at 20 µM;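 active = mean inhibition across duplicate retests at 20 µM reaching about 50%, limit read from the data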;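 also: 0% = DMSO wells and 100% = wells with excess untagged CBFb-SMMHC; inhibitors lower the FRET ratio by blocking Runt binding to CBFb-SMMHC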
Target sequence (Q01196 whole entry, looked up): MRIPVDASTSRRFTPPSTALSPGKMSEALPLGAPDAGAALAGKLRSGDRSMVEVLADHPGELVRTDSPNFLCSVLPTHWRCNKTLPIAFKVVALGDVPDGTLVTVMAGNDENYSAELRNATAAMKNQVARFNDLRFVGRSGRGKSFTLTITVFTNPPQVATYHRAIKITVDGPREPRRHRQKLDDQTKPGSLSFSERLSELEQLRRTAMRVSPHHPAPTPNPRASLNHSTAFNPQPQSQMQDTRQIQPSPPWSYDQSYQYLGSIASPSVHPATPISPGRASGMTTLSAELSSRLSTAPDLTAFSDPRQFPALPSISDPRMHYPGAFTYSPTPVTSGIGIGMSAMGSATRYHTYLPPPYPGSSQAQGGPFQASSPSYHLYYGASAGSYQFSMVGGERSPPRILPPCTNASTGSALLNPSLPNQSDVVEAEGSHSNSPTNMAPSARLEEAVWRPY
Target sequence (Q13951 whole entry, looked up): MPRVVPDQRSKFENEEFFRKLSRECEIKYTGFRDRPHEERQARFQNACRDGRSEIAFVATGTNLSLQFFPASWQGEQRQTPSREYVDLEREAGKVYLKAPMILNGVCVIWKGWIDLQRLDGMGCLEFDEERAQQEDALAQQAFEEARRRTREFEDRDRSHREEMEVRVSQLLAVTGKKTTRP
Runt-CBFb FRET – inhibitors of RUNX1 Runt–CBFb binding, primary screen, biochemical, FRET, Cerulean-Runt, Venus-CBFb, uHTS | Runt-related transcription factor 1 (Homo sapiens) + Core-binding factor subunit beta … | Cerulean-Runt/Venus-CBFb FRET ratio 530/480, 1 h | inhibition, % at 20 µM | hit rate 0.46% among 220,000;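 active = inhibition over about 50% at 20 µM in the single-dose screen, limit read from the data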;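 also: 0% = DMSO wells and 100% = excess unlabeled CBFb competitor control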
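Assay system: Cerulean-tagged RUNX1 Runt domain (FRET donor) fusion protein / Amount: 100 nM each of Venus-CBFb and Cerulean-Runt domain / Medium: Tris buffer pH 7.5 with salts and BSA / Also added: Venus-CBFb 100 nM / Schedule: 1 h complex formation plus 1 h compound treatment, room temperature / Signal: FRET fluorescence / Read-out: loss of energy transfer signal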
Tb hexokinase – Trypanosoma brucei hexokinase 1 inhibitors, primary screen, biochemical, G6PDH-coupled NADH absorbance, MLSCN library. hexokinase 1 [Trypanosoma brucei]. inhibition, % at 10 µM. recombinant TbHK1, G6PDH-coupled NADH A340. hit rate 0.11% among 220,000;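 active = inhibition of 50% or more in the single-dose primary screen; inactive = inhibition below 50%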
G6PDH counter – Leuconostoc G6PDH inhibition, confirmation, counter-screen for TbHK1 inhibitor project, biochemical, DPI cherry-picked compounds, single concentration | shares compounds with Tb hexokinase | purified G6PDH, NADH absorbance, 1 h | inhibition, % at 10 µM | hit rate 7% among 210 | AID 2516, 2010;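 active = at least 50% inhibition in the glucose-6-phosphate dehydrogenase coupled counterscreen; inconclusive = no clear call, values can overlap the other calls; inactive = inhibition below 50%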
TbHK1 rescreen – TbHK1 inhibitor retest, confirmation, biochemical, DPI cherry-picked primary actives | shares compounds with Tb hexokinase | AID 2560, 2010 | inhibition, % at 10 µM | hit rate 10% among 210 | recombinant TbHK1, G6PDH-coupled NADH A340 absorbance;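 active = inhibition of at least 50% in both of the two screening runs; inconclusive = at least 50% in one run, below 50% in the other; inactive = inhibition below 50% in both runs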;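 also: 0% and 100% set by the maximum and minimum signal control wells on each plate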
p97 confirm – p97 ATPase inhibitors, retest, confirmation, biochemical; shares compounds with p97 ATPase inh; recombinant p97 ATPase, Kinase-Glo ATP luminescence; inhibition, % at 8 µM; hit rate 44% among 760; AID 1517, 2009;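 active = percent inhibition of p97 ATPase above a set limit, the primary screen's mean plus 3 SD, cut at about 15% in these data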;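 also: 0% = DMSO wells and 100% = wells lacking p97 protein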
RUNX1 CBFb TR – inhibitors of RUNX1 Runt–CBFb binding, biochemical, TR-FRET; inhibition, % at 20 µM; hit rate 20% among 480; TR-FRET RUNX1 Runt domain-CBFb binding; shares compounds with Runt-CBFb FRET; in the data active = inhibition above about 40%
Hck-Nef confirm – retest of Hck:Nef kinase inhibitor hits, confirmation, biochemical, Z-Lyte FRET, 384-well, p-Tyr peptide counterscreen; shares compounds with Hck-Nef inh; Recombinant Hck-YEEI:Nef, Z-Lyte FRET kinase assay; calls only at 10 µM; hit rate 28% among 1,300; AID 463188, 2010;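 active = average inhibition of at least 50%, with Z-scores no higher than 3 in both the phospho-tyrosine peptide and fluorescence counterscreens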
An asterisk follows results filed as active; u = inconclusive; x = no result shown; + = active, no number.

SMILES | p97 ATPase inh | RanGTP-Imp inh | Hck-Nef inh | Runt-SMMHC FRET | Runt-CBFb FRET | Tb hexokinase | G6PDH counter | TbHK1 rescreen | others
NS(=O)(=O)c1ccc(N/N=C/c2ccc(O)c(O)c2O)c([N+](=O)[O-])c1 | 47.9* | x | 50.6* | 64.6* | 42.6 | 67.5* | -41.2 | 14.9 | p97 confirm=49.6*
CN1CCN(NC(=O)c2cc([N+](=O)[O-])cc([N+](=O)[O-])c2)CC1 | 5.5 | 4.0 | 0.2 | 1.8 | -3.1 | 5.2 | x | x
CCC(C)NC(=O)c1cc2c(=O)n3cccc(C)c3nc2s1 (stereo unspecified) | x | 1.8 | x | x | x | x | x | x
CN1C(=O)C(Cl)(Cl)C(=O)c2ccccc21 | 3.6 | 3.4 | -5.4 | 55.3 | 54.0* | 75.0* | 32.9 | 32.7 | RUNX1 CBFb TR=5.2
O=C1NN(c2ccccc2)C(=O)/C1=C\c1cccc(OC(=O)c2cccs2)c1 | 5.9 | -2.2 | 7.5 | 10.8 | 2.9 | -2.1 | x | x
CCCN1C(=O)C2(OCCO2)c2cc(Cl)ccc21 | x | 0.7 | x | x | x | x | x | x
Cn1nc(-c2ccccn2)nc2c(=O)n(C)c(=O)nc1-2 | 34.0* | -4.3 | 17.5 | -28.2 | -8.1 | 70.1* | u | 40.9 | p97 confirm=33.3*
Cc1cc(N2C(=O)C(O)=C(C(=O)c3ccc(C)o3)C2c2cccc(Oc3ccccc3)c2)no1 (stereo unspecified) | x | 1.1 | x | x | x | x | x | x
O=c1c2ccccc2sn1-c1ccccc1 | -0.4 | 3.0 | 96.3* | 57.0* | 32.0 | 80.5* | -16.5 | 83.9*
CC1(C)OC(=O)C(=CNc2ccccn2)C(=O)O1 | 15.1* | 0.2 | 15.0 | -0.1 | -0.7 | -28.9 | x | x | p97 confirm=1.5
CCCCn1c(NC(=O)CC)c(C#N)c2nc3ccccc3nc21 | 5.0 | 5.3 | 23.3 | 11.0 | 3.7 | -6.5 | x | x
CCN(CC)S(=O)(=O)c1ccc(Cl)c(NC(=O)COC(=O)c2ccc([N+](=O)[O-])o2)c1 | -1.7 | 0.3 | 12.3 | -2.6 | -1.5 | -15.8 | x | x
O=C(O)CSc1cc(NS(=O)(=O)c2cccc([N+](=O)[O-])c2)c2ccccc2c1O | 26.7* | 0.5 | 44.5 | -3.6 | 15.4 | 62.6* | 74.2* | 62.3* | p97 confirm=40.0*
COc1cc(SC)ccc1C(=O)Nc1cccc(C2OCCCO2)c1 | x | 4.5 | x | x | x | x | x | x
Cc1nc(S/C(=C\c2ccc(-c3ccc(C(=O)O)c(Cl)c3)o2)C(=O)O)n[nH]1 | 52.5* | 0.9 | 38.8 | -36.1 | -22.9 | -22.5 | x | x | p97 confirm=44.1*
CCOc1ccc(CCNC(=O)CN(C)S(=O)(=O)c2cccs2)cc1OCC | x | 6.3 | x | x | x | x | x | x
CC(C1CC2CCC1C2)N1CC(O)=C(c2nc3ccccc3[nH]2)C1=N (stereo unspecified) | -3.7 | u | 0.0 | 1.9 | 1.2 | -2.4 | x | x
NNc1nc2sc3c(c2c(=O)n1Cc1ccccc1)CCC3 | -3.6 | -3.9 | 35.4 | -7.0 | 22.4 | -4.8 | x | x
COc1ccc2cc(C#N)c(SCC(=O)N3CC(=O)Nc4ccccc43)nc2c1 | 15.3* | u | 30.5 | -12.6 | -4.4 | -3.8 | x | x | p97 confirm=8.1
C=CCc1cc(Cl)ccc1OC(=O)Nc1cccc(Cl)c1 | -4.1 | -4.9 | 7.1 | -0.6 | -0.9 | -10.1 | x | x
O=c1c2ccccc2sn1-c1nccs1 | -2.1 | 7.8 | -26.5 | 79.5* | 50.1* | 71.8* | -12.4 | 74.0* | RUNX1 CBFb TR=-7.8
Cc1cc(C(=O)OCC(=O)NC2CCS(=O)(=O)C2)c2ccccc2n1 (stereo unspecified) | -0.1 | -3.1 | -14.0 | 3.4 | 1.3 | -2.3 | x | x
O=[N+]([O-])c1cc(/C=N\Nc2nccs2)ccc1O | 8.4 | 4.0 | 0.6 | 11.0 | 27.9 | 50.2* | -64.6 | 56.2*
Cc1ccccc1CN1C[C@@H]2C[C@@H](c3cnc(N4CCOCC4)s3)N3CCC[C@@]23C1=O | -1.9 | 0.5 | 23.0 | x | x | -0.1 | x | x
Cc1ccc(-c2nc(N)s[n+]2-c2ccccc2)cc1 | -2.1 | 5.8 | 101.0* | 65.1* | 9.3 | 98.1* | 14.5 | 94.9* | Hck-Nef confirm=+
SMILES | p97 ATPase inh | RanGTP-Imp inh | Hck-Nef inh | Runt-SMMHC FRET | Runt-CBFb FRET | Tb hexokinase | G6PDH counter | TbHK1 rescreen | others
O=C(COc1ccc(Br)cc1)NNC(=S)NC(=O)c1ccccc1[N+](=O)[O-] | 7.7 | 1.0 | 3.2 | 2.0 | 9.4 | 60.9* | -20.1 | -6.1
CCC(=O)Nc1ccc(NC(=O)c2cccc3c(Br)cccc23)cc1 | x | -2.1 | x | x | x | x | x | x
CC(C)(C)c1cc(=O)n(-c2ccccc2)[nH]1 | 34.4* | x | 5.2 | -4.2 | 1.5 | 7.6 | x | x | p97 confirm=7.3
O=C(CON=C1c2ccccc2-c2ccccc21)NC12CC3CC(CC(C3)C1)C2 | 3.4 | -0.4 | 1.8 | 5.8 | 0.3 | 0.6 | x | x
COC(=O)c1[nH]c(=O)c2ccccc2c1OCc1ccccc1 | 10.3 | 3.2 | 6.7 | 4.0 | -0.1 | 53.6* | -30.8 | -27.4
CCCCCOC(=O)CSc1nnc(-c2cc(OC)c(OC)c(OC)c2)o1 | -9.3 | -1.8 | -6.9 | -2.7 | -3.5 | 5.9 | x | x
